# Source: ChEMBL document CHEMBL4673255, “Acylated 1H-1,2,4-Triazol-5-amines Targeting Human Coagulation Factor XIIa and Thrombin: Conventional and Microscale Synthesis, Anticoagulant Properties, and Mechanism of Action” (J Med Chem, 2020)
# Active and inactive are the calls of the source. No cut-off for these calls is given here.
# Legend:
# HepG2 = assay: Cytotoxicity against human HepG2 cells assessed as reduction in cell viability at 100 uM incubated for 48 hrs by alamar blue assay relative to control; assay type: cell-based; settings: hepg2, 48 h
# [1] = target: T1, Coagulation factor XII (Homo sapiens) (UniProt P00748); assay: Binding affinity to human plasma coagulation factor XIIA assessed as compound-adduct formation by measuring change in molecular mass at molar ratio of 1:20 measured after 4 mins by SEC/ESI-TOF mass spectra analysis; assay type: cell-free
# T1 sequence (whole entry): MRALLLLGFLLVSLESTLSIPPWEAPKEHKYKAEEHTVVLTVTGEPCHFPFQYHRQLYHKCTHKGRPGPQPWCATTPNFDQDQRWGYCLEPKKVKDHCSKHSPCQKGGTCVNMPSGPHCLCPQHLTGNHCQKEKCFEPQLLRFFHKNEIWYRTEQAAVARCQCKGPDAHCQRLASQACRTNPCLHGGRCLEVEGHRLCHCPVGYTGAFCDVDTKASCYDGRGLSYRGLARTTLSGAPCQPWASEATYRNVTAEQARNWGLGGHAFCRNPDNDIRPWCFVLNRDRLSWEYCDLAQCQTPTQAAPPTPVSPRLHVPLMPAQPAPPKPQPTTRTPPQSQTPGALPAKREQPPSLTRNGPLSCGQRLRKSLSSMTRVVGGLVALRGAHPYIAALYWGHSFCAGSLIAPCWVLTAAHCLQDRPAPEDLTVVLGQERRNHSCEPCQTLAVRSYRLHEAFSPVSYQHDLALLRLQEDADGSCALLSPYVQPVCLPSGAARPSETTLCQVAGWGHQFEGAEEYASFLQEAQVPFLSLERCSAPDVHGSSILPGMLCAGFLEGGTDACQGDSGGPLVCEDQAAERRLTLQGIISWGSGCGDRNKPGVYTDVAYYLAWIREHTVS
# Procedure, shortened: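 β-FXIIa incubated with inhibitor at a 1:20 molar ratio, then size-exclusion chromatography coupled to ESI-MS to measure the mass of enzyme–inhibitor complexes. Further runs checked complex stability to probe reversibility.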
# Prothrombin [2] = target: T2, Prothrombin (Homo sapiens, UniProt P00734); assay: Inhibition of human coagulation factor alpha-thrombin using Boc-Val-Pro-Arg-AMC as fluorogenic substrate at 2 uM measured at 1 min interval for 1 hr by fluorometric assay relative to control
# Blood [3] = assay: Anticoagulant activity in human blood assessed as increase in activated partial thromboplastin time at 300 uM incubated for 1 min by aPTT reagent based assay relative to control; assay type: functional
# Procedure, shortened: (§1)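 Compounds were tested at 300 µM, and the increase was expressed relative to DMSO. The doubling concentration (EC2×) is the concentration prolonging aPTT twofold. At least triplicate, mean ± SD.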
# Blood [4] = assay: Effect on blood coagulation in human blood assessed as increase in prothrombin time at 300 uM incubated for 3 mins followed by CaCl2 addition by PT reagent based assay relative to control; assay type: ADME, tissue-based; settings: 0.05 h
# Procedure, shortened: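 Clotting was started with PT reagent already containing CaCl2, prewarmed to 37 °C, and clotting time was recorded. Increase is given relative to DMSO; at least triplicate, mean ± SD.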
# Homo sapiens = organism: Homo sapiens; assay: Selectivity index, ratio of IC50 for inhibition of human coagulation factor alpha-thrombin using Boc-Val-Pro-Arg-AMC as fluorogenic substrate to IC50 for inhibition of human coagulation factor XIIA using Boc-Gln-Gly-Arg-AMC as fluorogenic substrate incubated for 1 hr by fluorometric assay
# Coagulation factor X [5] = target: T3, Coagulation factor X (Homo sapiens, UniProt P00742); assay: Inhibition of human coagulation factor Xa using Boc-Ile-Glu-Gly-Arg-AMC as fluorogenic substrate measured at 1 min interval for 1 hr by fluorometric assay
# CCF-STTG1 = assay: Cytotoxicity against human CCF-STTG1 cells assessed as reduction in cell viability at 100 uM incubated for 48 hrs by alamar blue assay relative to control; assay type: cell-based; settings: ccf-sttg1, 48 h
# Plasma [6] = assay: Antiplatelet activity in […] assessed as inhibition of MDA-MB-231-induced platelet aggregation at 0.1 to 10 uM by light transmission aggregometry; assay type: functional; settings: Homo sapiens, dose 0.1-10 µM
# [7] = Inhibition of porcine trypsin using Z-Gly-Gly-Arg-AMC as fluorogenic substrate measured at 1 min interval for 1 hr by fluorometric assay; parameters: species or system Sus scrofa
# Coagulation factor XII = target: T4, Coagulation factor XII (Homo sapiens, UniProt P00748); assay: Inhibition of human coagulation factor XIIA using Boc-Gln-Gly-Arg-AMC as fluorogenic substrate measured at 1 min interval for 1 hr by fluorometric assay
# T4 sequence (P00748 whole entry): T1 sequence (whole entry)
# [8] = target: T1, Coagulation factor XII (Homo sapiens); assay: Inhibition of human coagulation factor XIIA in presence of Boc-Gln-Gly-Arg-AMC as fluorogenic substrate at 1 uM measured at 1 min interval for 1 hr by fluorometric assay relative to control
# Procedure, shortened: (§2)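 Screening of crude microscale amide-coupling products. Conversion was measured by 1H NMR and product content normalised to 76 µmol/L in DMSO, then tested at 1 µM and 100 nM in the fluorogenic FXIIa or thrombin assay. A 0-conversion reaction served as blank. Percent inhibition is from triplicates.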
# Prothrombin [9] = target: T2, Prothrombin; assay: Inhibition of human coagulation factor alpha-thrombin using Boc-Val-Pro-Arg-AMC as fluorogenic substrate measured at 1 min interval for 1 hr by fluorometric assay
# Blood [10] = assay: Anticoagulant activity in human blood assessed as activated partial thromboplastin time at 300 uM incubated for 1 min by aPTT reagent based assay (reference value: 44 sec); assay type: functional; procedure, shortened: as §1
# [11] = target: T5, Fatty-acid amide hydrolase 1 (Rattus norvegicus, UniProt P97612); assay: Inhibition of FAAH in rat brain membrane using N-(2-hydroxyethyl)-4-pyren-1-ylbutanamide as substrate measured after 60 mins by reverse-phase HPLC-based fluorescence assay; assay type: cell membranes
# T5 sequence (P97612 whole entry): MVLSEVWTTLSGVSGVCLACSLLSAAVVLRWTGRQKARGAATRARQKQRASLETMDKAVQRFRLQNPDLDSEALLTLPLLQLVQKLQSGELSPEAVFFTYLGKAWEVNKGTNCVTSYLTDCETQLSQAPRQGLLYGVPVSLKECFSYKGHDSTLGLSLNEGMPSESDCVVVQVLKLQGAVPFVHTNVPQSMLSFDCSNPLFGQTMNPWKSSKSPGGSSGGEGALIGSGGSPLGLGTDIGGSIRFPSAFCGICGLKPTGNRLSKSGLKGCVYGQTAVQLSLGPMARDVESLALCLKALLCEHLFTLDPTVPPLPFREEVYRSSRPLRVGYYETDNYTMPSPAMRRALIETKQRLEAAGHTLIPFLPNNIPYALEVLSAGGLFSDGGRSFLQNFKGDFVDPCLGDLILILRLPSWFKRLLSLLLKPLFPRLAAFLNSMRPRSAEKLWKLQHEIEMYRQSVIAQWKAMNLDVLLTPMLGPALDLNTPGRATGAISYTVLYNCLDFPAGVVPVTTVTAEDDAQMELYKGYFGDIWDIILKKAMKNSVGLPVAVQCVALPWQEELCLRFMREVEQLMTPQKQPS
# Plasminogen = Plasminogen (Homo sapiens, UniProt P00747); assay: Inhibition of human plasmin using Mes-dArg-Phe-Arg-AMC as fluorogenic substrate measured at 1 min interval for 1 hr by fluorometric assay
# Coagulation factor XI = Coagulation factor XI (Homo sapiens, UniProt P03951); assay: Inhibition of human coagulation factor XIA using Mes-dArg-Pro-Arg-AMC as fluorogenic substrate measured at 1 min interval for 1 hr by fluorometric assay
# Monoglyceride lipase = target: T6, Monoglyceride lipase (Homo sapiens, UniProt Q99685); assay: Inhibition of human recombinant MAGL using 1,3-dihydroxypropan-2-yl 4-pyren-1-ylbutanoate as substrate measured after 45 mins by reverse-phase HPLC-based fluorescence assay
# T6 sequence (Q99685 whole entry): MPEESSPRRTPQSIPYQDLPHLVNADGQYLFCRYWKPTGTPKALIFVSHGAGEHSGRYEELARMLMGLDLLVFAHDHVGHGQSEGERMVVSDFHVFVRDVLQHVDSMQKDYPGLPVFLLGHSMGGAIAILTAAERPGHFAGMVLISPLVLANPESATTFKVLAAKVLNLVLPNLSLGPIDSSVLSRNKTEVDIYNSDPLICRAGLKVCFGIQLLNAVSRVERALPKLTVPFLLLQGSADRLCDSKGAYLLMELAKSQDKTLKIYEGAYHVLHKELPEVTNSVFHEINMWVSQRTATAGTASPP
# [12] = target: T7, Urokinase-type plasminogen activator (Homo sapiens, UniProt P00749); assay: Inhibition of human uPA using Tos-Gly-Pro-Arg-AMC as fluorogenic substrate measured at 1 min interval for 1 hr by fluorometric assay
# Plasma kallikrein = Plasma kallikrein (Homo sapiens, UniProt P03952); assay: Inhibition of human kallikrein using Mes-dArg-Pro-Arg-AMC as fluorogenic substrate measured at 1 min interval for 1 hr by fluorometric assay
# Coagulation factor X [13] = target: T3, Coagulation factor X; assay: Inhibition of human coagulation factor Xa using Boc-Ile-Glu-Gly-Arg-AMC as fluorogenic substrate at 1 uM measured at 1 min interval for 1 hr by fluorometric assay relative to control
# Plasma [14] = assay: (§3) Anticoagulant activity in human platelet-rich plasma assessed as reduction in TF-induced thrombin generation by measuring endogenous thrombin potential at 1 uM preincubated for 15 mins followed by TF addition by Z-Gly-Gly-Arg-AMC substrate based calibrated automated thrombography (reference value: 1203 +/- 44 AU.min/L); assay type: functional; settings: 0.25 h
# Procedure, shortened: (§4)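 Tissue-factor-triggered homogeneous thrombin generation followed by fluorogenic substrate cleavage. Read-outs: clotting time (T1/2), peak amplitude (Amax, AU/L), time to peak (Tmax) and ETP (AU·min/L). DMSO and buffer served as controls. n = 3, mean ± SD.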
# Plasma [15] = assay: as §3, with “amplitude of” for “endogenous”, “peak” for “potential”, “63” for “1203”, “3.7 AU/L)” for “44 AU.min/L)”; assay type: functional; settings: 0.25 h; procedure, shortened: as §4
# Plasma [16] = assay: as §3, with “Tmax of clotting time” for “endogenous thrombin potential”, “8.1” for “1203”, “0.6 min)” for “44 AU.min/L)”; assay type: functional, cell-free; procedure, shortened: as §4
# Plasma [17] = assay: Anticoagulant activity in human platelet-rich plasma assessed as reduction in TF-induced thrombin generation by measuring half life of clotting time at 1 uM preincubated for 15 mins followed by TF addition by Z-Gly-Gly-Arg-AMC substrate based calibrated automated thrombography (Rvb= 3 +/- 0.5 min); assay type: functional, cell-free; procedure, shortened: as §4
# [18] = target: T1, Coagulation factor XII (Homo sapiens); assay: […] inhibition of human coagulation factor XIIA using Boc-Gln-Gly-Arg-AMC as fluorogenic substrate measured every 87 sec for 180 mins by time-dependent fluorescence assay
# Procedure, shortened: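 Fluorescence (ex 355/em 460 nm) was read at once, every 87 s, for up to 180 min. IC50 was computed at each time point and plotted against time.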
# Prothrombin [19] = target: T2, Prothrombin; assay: Inhibition of human coagulation factor alpha-thrombin at 33 uM using Boc-Val-Pro-Arg-AMC as fluorogenic substrate measured at 1 min interval for 1 hr by fluorometric assay relative to control
# [20] = target: T7, Urokinase-type plasminogen activator; assay: Inhibition of human uPA using Tos-Gly-Pro-Arg-AMC as fluorogenic substrate at 5 uM measured at 1 min interval for 1 hr by fluorometric assay relative to control
# Prothrombin [21] = target: T2, Prothrombin; assay: Inhibition of human coagulation factor thrombin using Boc-Val-Pro-Arg-AMC as fluorogenic substrate at 100 nM measured at 1 min interval for 1 hr by fluorometric assay relative to control; procedure, shortened: as §2
# [22] = target: T1, Coagulation factor XII (Homo sapiens); assay: Inhibition of human coagulation factor XIIA using Boc-Gln-Gly-Arg-AMC as fluorogenic substrate at 100 nM measured at 1 min interval for 1 hr by fluorometric assay relative to control; procedure, shortened: as §2
# T3 sequence (P00742 41-179 limits assumed): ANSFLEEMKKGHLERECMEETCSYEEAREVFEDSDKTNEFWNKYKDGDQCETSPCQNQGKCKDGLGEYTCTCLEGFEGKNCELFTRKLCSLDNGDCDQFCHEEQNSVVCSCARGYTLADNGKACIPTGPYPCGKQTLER
# T3 sequence (P00742 235-488 limits assumed): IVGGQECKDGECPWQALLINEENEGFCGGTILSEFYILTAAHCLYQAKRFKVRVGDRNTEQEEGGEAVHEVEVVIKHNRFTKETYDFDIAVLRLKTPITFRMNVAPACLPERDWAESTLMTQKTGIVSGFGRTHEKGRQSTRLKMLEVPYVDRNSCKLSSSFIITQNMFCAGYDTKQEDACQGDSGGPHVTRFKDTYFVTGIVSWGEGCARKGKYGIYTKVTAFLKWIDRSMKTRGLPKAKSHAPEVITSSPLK
# Sequence of Plasminogen (P00747 97-580 limits assumed): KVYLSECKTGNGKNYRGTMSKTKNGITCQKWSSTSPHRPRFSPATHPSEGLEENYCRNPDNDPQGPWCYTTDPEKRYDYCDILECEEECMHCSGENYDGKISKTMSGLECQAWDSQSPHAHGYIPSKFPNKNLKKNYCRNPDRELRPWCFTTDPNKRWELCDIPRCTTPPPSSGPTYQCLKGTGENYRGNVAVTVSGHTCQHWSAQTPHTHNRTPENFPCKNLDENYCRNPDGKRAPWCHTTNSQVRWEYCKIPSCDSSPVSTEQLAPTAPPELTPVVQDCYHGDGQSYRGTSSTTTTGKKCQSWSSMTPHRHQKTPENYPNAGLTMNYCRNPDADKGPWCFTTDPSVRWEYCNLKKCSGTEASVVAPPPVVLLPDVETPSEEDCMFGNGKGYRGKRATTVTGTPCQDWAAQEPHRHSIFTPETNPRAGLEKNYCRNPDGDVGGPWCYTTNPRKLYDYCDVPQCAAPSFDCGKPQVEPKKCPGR
# Sequence of Plasminogen (P00747 581-810 limits assumed): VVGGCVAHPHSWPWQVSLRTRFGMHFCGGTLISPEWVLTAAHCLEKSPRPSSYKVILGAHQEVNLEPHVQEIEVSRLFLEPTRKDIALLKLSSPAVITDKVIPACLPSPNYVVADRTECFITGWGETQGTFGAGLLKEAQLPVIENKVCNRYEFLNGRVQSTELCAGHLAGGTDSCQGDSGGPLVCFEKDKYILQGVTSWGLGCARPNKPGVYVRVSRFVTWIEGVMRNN
# Sequence of Coagulation factor XI (P03951 19-387 limits assumed): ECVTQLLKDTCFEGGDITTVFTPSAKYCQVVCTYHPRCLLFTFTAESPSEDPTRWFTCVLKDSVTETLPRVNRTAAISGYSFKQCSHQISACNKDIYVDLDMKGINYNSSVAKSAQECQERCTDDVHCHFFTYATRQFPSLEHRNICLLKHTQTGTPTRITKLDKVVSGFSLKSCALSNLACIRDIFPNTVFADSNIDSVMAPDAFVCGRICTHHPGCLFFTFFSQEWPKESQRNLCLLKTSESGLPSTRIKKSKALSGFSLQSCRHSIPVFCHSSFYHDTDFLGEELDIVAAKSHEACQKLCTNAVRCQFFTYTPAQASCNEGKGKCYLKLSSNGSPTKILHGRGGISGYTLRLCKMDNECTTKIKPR
# Sequence of Coagulation factor XI (P03951 388-625 limits assumed): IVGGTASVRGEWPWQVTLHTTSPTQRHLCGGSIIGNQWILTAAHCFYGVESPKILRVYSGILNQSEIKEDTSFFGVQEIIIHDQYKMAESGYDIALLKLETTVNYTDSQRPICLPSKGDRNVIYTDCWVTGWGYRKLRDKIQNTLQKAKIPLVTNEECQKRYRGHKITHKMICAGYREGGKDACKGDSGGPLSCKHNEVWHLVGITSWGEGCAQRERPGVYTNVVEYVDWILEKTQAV
# Sequence of Plasma kallikrein (P03952 20-390 limits assumed): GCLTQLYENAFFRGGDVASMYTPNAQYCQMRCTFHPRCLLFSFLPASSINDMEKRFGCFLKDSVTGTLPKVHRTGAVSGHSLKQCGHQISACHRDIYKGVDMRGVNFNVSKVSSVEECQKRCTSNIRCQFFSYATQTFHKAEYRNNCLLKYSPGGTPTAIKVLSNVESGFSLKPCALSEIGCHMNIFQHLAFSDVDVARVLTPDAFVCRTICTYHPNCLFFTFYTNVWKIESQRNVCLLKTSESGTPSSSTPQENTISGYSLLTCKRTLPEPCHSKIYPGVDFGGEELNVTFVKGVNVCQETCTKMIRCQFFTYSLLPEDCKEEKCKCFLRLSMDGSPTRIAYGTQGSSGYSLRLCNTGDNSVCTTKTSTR
# Sequence of Plasma kallikrein (P03952 391-638 limits assumed): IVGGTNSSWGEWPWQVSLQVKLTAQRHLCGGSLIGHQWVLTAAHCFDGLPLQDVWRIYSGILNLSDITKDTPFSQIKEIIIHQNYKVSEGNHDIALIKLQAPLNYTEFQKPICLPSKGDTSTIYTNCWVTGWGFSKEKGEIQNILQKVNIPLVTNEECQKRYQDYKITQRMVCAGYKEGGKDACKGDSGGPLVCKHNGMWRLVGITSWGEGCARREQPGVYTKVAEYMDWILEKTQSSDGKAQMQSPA
Compound,Activity (Blood [3]),Activity (Blood [4]),Ratio IC50 (Homo sapiens),IC50 (Coagulation factor X [5]),IC50 [7],IC50 (Coagulation factor XII),inhibition [8],IC50 (Prothrombin [9]),IC50 (Plasminogen),IC50 (Coagulation factor XI),IC50 (Plasma kallikrein),inhibition [18],also measured
Nc1nc(-c2ccccn2)nn1C(=O)c1ccc(NC(=O)c2ccccc2)cc1,35%,2%,> 18,> 5 µM,> 5 µM,0.109 µM,89%,–,–,–,–,–,Activity (HepG2): 13%; Activity [1]: 223 Da; inhibition (Prothrombin [2]): 38%; Activity (CCF-STTG1): 35%; inhibition (Plasma [6]): inactive
Nc1nc(-c2ccccn2)nn1C(=O)c1ccccc1,143%,12%,–,> 5 µM,> 5 µM,0.132 µM,81%,0.235 µM,> 5 µM,> 5 µM,> 5 µM,–,APTT (Blood [10]): 108 s; IC50 [11]: > 5 µM; IC50 (Monoglyceride lipase): > 5 µM; IC50 [12]: 7.93 µM
Cn1c(CNc2ccc(C(=N)N)cc2)nc2cc(C(=O)N(CCC(=O)O)c3ccccn3)ccc21 [DABIGATRAN],252%,–,–,–,–,–,-1%,–,–,–,–,inactive,inhibition (Coagulation factor X [13]): 34%; Activity (Plasma [14]): 678 AU.min/L; Activity (Plasma [15]): 72.4 AU/L; Tmax (Plasma [16]): 25.5 min; T1/2 (Plasma [17]): 15.2 min; Ki [7]: 0.05 µM
O=C(NC[C@H]1CN(c2ccc(N3CCOCC3=O)cc2)C(=O)O1)c1ccc(Cl)s1 [RIVAROXABAN],335%,1302%,–,–,> 5 µM,> 33 µM,-3%,–,–,–,–,inactive,inhibition (Prothrombin [19]): 55%
Nc1nc(-c2ccccn2)nn1C(=O)Cc1ccccc1I,92%,6%,29,> 5 µM,–,0.062 µM,89%,1.82 µM,> 5 µM,> 5 µM,> 5 µM,–,inhibition [20]: 41%; inhibition (Prothrombin [21]): 2%; inhibition [22]: 47%
